Laboratory results taken from PMC6675461 (Bioorganic & medicinal chemistry, 2009).
Structures can show the parent of a compound that is named as a salt. Where two headings read alike, the source gives them in different places.

Legend:
[1] = tested on: three melanoma cell lines (B16-F1, A375, WM-164); assay: SRB assay, average over melanoma cell lines and selectivity vs fibroblast; type: cell-based, human, mouse; conditions: for IC50: Fibroblast
[2] = tested on: four prostate cancer cell lines (DU 145, PC-3, LNCaP, PPC-1); assay: SRB assay, average over prostate cancer cell lines and selectivity vs RH7777; type: cell-based, human; conditions: for IC50: Homo sapiens, RH7777, read-out: Aver. (average IC50 of four prostate cells IC50s)
Summary of the method: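 The control line was LPL receptor-negative RH7777 in DMEM/10% FBS. The prostate IC50s were averaged. Selectivity = IC50 in RH7777 divided by the average tumor-cell IC50.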

A375 cells = assay: SRB antiproliferative assay, A375 melanoma cells; type: cell-based, human; conditions: read-out: IC50 ± SEM A375
Summary of the method: (§1)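 Melanoma lines (human A375, WM-164; mouse B16-F1) and human dermal fibroblasts were grown in DMEM with 5% FBS, 1% antibiotic/antimycotic and bovine insulin (5 μg/mL) at 37 °C, 5% CO2. Diastereomeric mixtures were applied over a wide concentration range for 48 h. Cells were then TCA-fixed (10%), washed, air-dried overnight and SRB-stained, with absorbance read at 560 nm. IC50 (50% growth inhibition versus untreated) was obtained by nonlinear regression.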

[3] = tested on: NCI-60 human tumor cell lines; assay: NCI-60 human tumor cell line anticancer drug screen; type: cell-based; conditions: read-out: GI50 range, all nine types of cancer cells
WM-164 cells = assay: SRB antiproliferative assay, WM-164 melanoma cells; type: cell-based, human; conditions: read-out: IC50 ± SEM WM-164
Summary of the method: as §1

B16-F1 cells = assay: SRB antiproliferative assay, B16-F1 melanoma cells; type: cell-based, mouse; conditions: read-out: IC50 ± SEM B16-F1, 48 h, diastereomeric mixtures
Summary of the method: as §1

[4] = tested on: Human dermal fibroblast cells; assay: SRB assay, fibroblast control cells; type: cell-based; conditions: read-out: IC50 ± SEM Fibroblast, 48 h, control cell line for melanoma
Summary of the method: as §1

[5] = read-out: Aver. (average IC50 of three melanoma cells IC50s)
[6] = read-out: IC50 range over melanoma cell lines
[7] = SRB, 48 h, diastereomeric mixtures

SMILES | IC50 [1, 5] | IC50 [2] | other results
CCCCCCCCCCCCCCCCNC(=O)[C@@H]1CSC(c2ccccc2NC(C)=O)N1 (mixture of isomers) [Compound 3ga, (2RS,4R)-2-(2-Acetylamino-phenyl)-thiazolidine-4-carboxylic acid hexadecylamide] | 7.1 µM | 3 µM | –
CNC(=O)c1cc(Oc2ccc(NC(=O)Nc3ccc(Cl)c(C(F)(F)F)c3)cc2)ccn1 [Sorafenib, reference compound] | – | – | IC50 (A375 cells; Homo sapiens, A-375, 48 h): 5.4 ± 0.5 µM
CCCCCCCCCCCCCCCCNC(=O)[C@@H](N)CSCc1ccccc1 [Compound 16c, (2R)-2-Amino-3-benzylsulfanyl-N-hexadecyl-propionamide] | – | – | IC50 [1, 6]: 12.8 to 15.1 µM
CCCCCCCCCCCCCCCCNC(=O)[C@@H]1CSC(c2ccc(N)cc2)N1 (mixture of isomers) [Compound 13b, (2RS,4R)-2-(4-Amino-phenyl)-thiazolidine-4-carboxylic acid hexadecylamide] | – | 1.8 µM | –
CCCCCCCCCCCCCCCCCCNC(=O)[C@@H]1CSC(c2ccccc2)N1 (mixture of isomers) [Compound 1a, (2RS,4R)-2-Phenyl-thiazolidine-4-carboxylic acid octadecylamide] | 11.6 µM | 6.9 µM | GI50 [3]: 0.12 to 10.9 µM
CCCCCCCCCCCCCCCCNC(=O)[C@@H]1CSC(c2ccc(NC(N)=O)cc2)N1 (mixture of isomers) [Compound 15c, (2RS,4R)-2-(4-Ureido-phenyl)-thiazolidine-4-carboxylic acid hexadecylamide] | 3.9 µM | 2 µM | –
CCCCCCCCC/C=C\CCCCCCCNC(=O)[C@@H]1CSC(c2ccccc2)N1 (mixture of isomers) [Compound 3jb, (2RS,4R)-2-Phenyl-thiazolidine-4-carboxylic acid (Z)-octadec-8-enylamide] | 4.4 µM | 1.7 µM | –
CCCCCCCCCCCCCCCCNC(=O)[C@@H]1CSC(c2ccc(OC)cc2)N1 (mixture of isomers) [Compound 3ea, (2RS,4R)-2-(4-Methoxy-phenyl)-thiazolidine-4-carboxylic acid hexadecylamide] | 1.6 µM | 1.6 µM | –
CCCCCCCCCCCCCCCCNC(=O)[C@@H]1CSC(c2cccc(OC)c2)N1 (mixture of isomers) [Compound 3da, (2RS,4R)-2-(3-Methoxy-phenyl)-thiazolidine-4-carboxylic acid hexadecylamide] | 2 µM | 0.7 µM | –
CCCCCCCCC#CCCCCCCCCCNC(=O)[C@@H]1CSC(c2ccc(NC(C)=O)cc2)N1 (mixture of isomers) [Compound 3ii, (2RS,4R)-2-(4-Acetylamino-phenyl)-thiazolidine-4-carboxylic acid nonadec-10-ynylamide] | – | 1.7 µM | –
CCCCCCCCCCCCCCCCNC(=O)[C@@H]1CSC(c2ccccc2)N1 (mixture of isomers) [Compound 3ja, (2RS,4R)-2-Phenyl-thiazolidine-4-carboxylic acid hexadecylamide] | – | – | IC50 [1, 6]: 0.7 to 2.1 µM
CCCCCCCCCCCCCCCCNC(=O)[C@@H]1CSC(c2ccc(NS(C)(=O)=O)cc2)N1 (mixture of isomers) [Compound 15a, (2RS,4R)-2-(4-Methanesulfonylaminophenyl)-thiazolidine-4-carboxylic acid hexadecylamide] | 60.9 µM | – | IC50 [1, 6]: 5.7 to 114 µM
CCCCCCCCCCCCCCCCNC(=O)[C@@H]1CSC(c2ccccc2OC)N1 (mixture of isomers) [Compound 3ca, (2RS,4R)-2-(2-Methoxy-phenyl)-thiazolidine-4-carboxylic acid hexadecylamide] | 3.2 µM | 4.8 µM | –
CCCCCCCCCCCCCCCCCCNC(=O)[C@@H]1CSC(c2ccc(OC)c(OC)c2)N1 (mixture of isomers) [Compound 3ba, (2RS,4R)-2-(3,4-Dimethoxy-phenyl)-thiazolidine-4-carboxylic acid octadecylamide] | 8 µM | 3.2 µM | –
CCCCCCCCCCCCCCCCNC(=O)[C@@H]1CSC(c2ccc(NC(=O)CCl)cc2)N1 (stereo partly drawn) [Compound 15b, (2RS,4R)-2-[4-(2-Chloro-acetylamino)-phenyl]-thiazoli-dine-4-carboxylic acid hexadecylamide] | 39.8 µM | 1 µM | IC50 [1, 6]: 5.7 to 114 µM
CC(=O)Nc1ccc(C2N[C@H](C(=O)NC3C4CC5CC(C4)CC3C5)CS2)cc1 (mixture of isomers) [Compound 3ic, (2RS,4R)-2-(4-Acetylamino-phenyl)-thiazolidine-4-carboxylic acid adamantan-2-ylamide] | 79.5 µM | – | –
CC(=O)Nc1ccc(C2N[C@H](C(=O)Nc3ccc4cc5ccccc5cc4c3)CS2)cc1 (some centres unmarked) [Compound 3ie] | 3.4 µM | 1 µM | –
CCCCCCCCCCCCCCCCNC(=O)[C@@H]1CSC(c2ccc(N(C)C)cc2)N1 (mixture of isomers) [Compound 3fa, (2RS,4R)-2-(4-Dimethylamino-phenyl)-thiazolidine-4-carboxylic acid hexadecylamide] | – | 2.8 µM | –
CCCCCCCCC/C=C/CCCCCCCNC(=O)[C@@H]1CSC(c2ccccc2)N1 (mixture of isomers) [Compound 3jc, (2RS,4R)-2-Phenyl-thiazolidine-4-carboxylic acid (E)-octadec-8-enylamide] | 5.9 µM | – | IC50 (WM-164 cells; Homo sapiens, WM164, 48 h): 2.4 ± 0.2 µM
CCCCCCCCCCCCCCCCCCNC(=O)[C@@H]1CSC(c2cc(OC)c(OC)c(OC)c2)N1 (mixture of isomers) [Compound 3aa, (2RS,4R)-2-(3,4,5-Trimethoxy-phenyl)-thiazolidine-4-carboxylic acid octadecylamide] | – | – | fold more potent than 1a against prostate cancer cells ([2]; from average IC50): 2.4 fold
[NH2][Pt]([NH2])([Cl])[Cl] [CDDP, cisplatin, reference compound] | – | – | IC50 (B16-F1 cells): > 100 µM; IC50 (A375 cells; [7]): > 100 µM; IC50 (WM-164 cells; [7]): > 100 µM; IC50 [4]: > 100 µM; Antiproliferative activity on melanoma cell lines, in words ([1]; reference compounds, in vitro): resistant
CCCCCCCCCCCCCCCCOC(=O)[C@@H]1CSC(c2ccc(NC(C)=O)cc2)N1 (mixture of isomers) [Compound 5, (2RS,4R)-2-(4-Acetylamino-phenyl)-thiazolidine-4-carboxylic acid hexadecyl ester] | 29.5 µM | – | –
CC(=O)Nc1ccc(C2N[C@H](C(=O)NC34CC5CC(CC(C5)C3)C4)CS2)cc1 (mixture of isomers) [Compound 3ib, (2RS,4R)-2-(4-Acetylamino-phenyl)-thiazolidine-4-carboxylic acid adamantan-1-ylamide] | 120 µM | – | –
CCCCCCCCC/C=C/CCCCCCCNC(=O)[C@@H]1CSC(c2ccc(OC)c(OC)c2)N1 (mixture of isomers) [Compound 3bc, (2RS,4R)-2-(3,4-Dimethoxy-phenyl)-thiazolidine-4-carboxylic acid (E)-octadec-8-enylamide] | – | 1.2 µM | –
CC(=O)Nc1ccc(C2N[C@H](C(=O)Nc3ccc(-c4ccccc4)cc3)CS2)cc1 (mixture of isomers) [Compound 3if, (2RS,4R)-2-(4-Acetylamino-phenyl)-thiazolidine-4-carboxylic acid biphenyl-4-ylamide] | 5.3 µM | – | –
CCCCCCCCCCCCCCCCNC[C@@H]1CSC(c2ccccc2)N1 (mixture of isomers) [Compound 8a, (2RS,4R)-Hexadecyl-(2-phenyl-thiazolidin-4-ylmethyl)-amine hydrochloride] | 7.5 µM | – | –
CCCCCCCCCCCCCCCCNC(=O)CNCc1ccc(NC(C)=O)cc1 [Compound 16d, 2-(4-Acetylamino-benzylamino)-N-hexadecyl-acetamide] | – | – | IC50 [1, 6]: 10.2 to 11.9 µM
CCCCCCCCCCCCCCCCNC(=O)[C@@H](N)CSC [Compound 16a, (2R)-2-Amino-N-hexadecyl-3-methylsulfanyl-propion-amide] | – | – | IC50 [1, 6]: 12.9 to 14.4 µM
CCCCCCCCC/C=C/CCCCCCCNC(=O)[C@@H]1CSC(c2cc(OC)c(OC)c(OC)c2)N1 (stereo partly drawn) [Compound 3ac, (2RS,4R)-2-(3,4,5-Trimethoxy-phenyl)-thiazolidine-4-carboxylic acid octadec-8-trans-enylamide] | 2 µM | 0.8 µM | –
CCCCCCCCC/C=C\CCCCCCCNC(=O)[C@@H]1CSC(c2cc(OC)c(OC)c(OC)c2)N1 (stereo partly drawn) [Compound 3ab, (2RS,4R)-2-(3,4,5-Trimethoxy-phenyl)-thiazolidine-4-carboxylic acid octadec-8-cis-enylamide] | 2.8 µM | 1 µM | –
